Data on 10 compounds can be found in article PMC7416767 (Gene, 2020).

Data set [1] concerns the target T1, rat EP4 receptor (Rattus norvegicus, UniProt P43114). Kind of data set: cAMP production, rat EP4 receptor expressed in HEK293T cells. The data set is classed as cell-based. The note with it: read-out: rat EP4 receptor cAMP levels EC50; mean ± SEM. A general note: cAMP levels reflect the balance of adenylyl cyclase and phosphodiesterase activity.
Data set [2] has as its target T1, rat EP4 receptor. The experiment in a line: CRE-regulated SEAP reporter. The data set is classed as cell-based.
Data set [3] has as its system rat BMCs. The experiment in a line: ALP enzyme activity in total rat bone marrow cell culture, day 9. The note with it: for change in ALP activity over vehicle treated cultures: doses ranging from 1 pM to 10 μM, once at plating. The data set is classed as cell-based. A digest of the protocol: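 Unfractionated BMCs from tibiae and femora of young or old female or male Sprague-Dawley rats, extruded into MEMα with 10% FCS and 50 μg/mL gentamicin, triturated and filtered. Plated at 1.8 × 10^5 cells/cm2 and dosed once at plating from 1000x ethanol stocks. Dex (10 nM final) added day 4. Day 9 lysis (Tris pH 8.4, ZnCl2, MgCl2, Triton X-100); pNPP, 405 nm; n = 8 wells; EC50 by non-linear regression.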

The subject of data set [4] is rat BMCs. The experiment in a line: Total adherent cell number in BMC cultures. The data set is classed as cell-based. The note with it: 1μM, days 5, 6, or 7, versus vehicle.
In data set [5] the test system is rat BMCs. The experiment in a line: ALP-positive colony area in BMC cultures. The data set is classed as cell-based. The note with it: 1μM, day 9, compared to vehicle.
In data set [6] the test system is rat BMCs. The experiment in a line: Mineralization of BMC cultures. The data set is classed as cell-based. The note with it: 1μM, day 21, compared to vehicle. The method in brief: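 Rat BMCs dosed at plating with 1μM test compound or 0.1% ethanol vehicle (n = 4 or 6 wells); in the short-exposure arm, 30 or 60 min suspension exposure. Dex added day 4; from day 7, osteogenic medium (ascorbic acid, dex, βGP) every 3 days. Day 21: fixed in 2% paraformaldehyde, stained with 5% AgNO3 plus UV, von Kossa-positive area per well quantified by imaging.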

The test system of data set [7] is rat BMCs. Kind of data set: Bone phenotype marker gene expression in BMCs. The conditions noted are these: 1μM once at plating. Type of data set: cell-based. A digest of the protocol: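 BMCs from young female rats dosed once at plating with 1μM test compound or 0.1% ethanol. Dex (10 nM final) added day 4. From day 7, fed every 3 days with medium containing ascorbic acid 100 μg/mL, dex 10 nM and βGP 10 mM. On set days, total RNA taken (n = 3 per time point), quantified at 260 nm, reverse transcribed, and analysed by SYBR Green qPCR.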

Data set [8] has as its system rat BMCs. The experiment in a line: Osteoclastogenesis assay, TRAP-positive cells in BMC cultures. The data set is classed as cell-based. The note with it: for number of TRAP positive cells in the absence of exogenous M-CSF and RANKL: data not shown; for number of TRAP-positive cells: various doses, in the presence of 16 ng/mL RANKL and 16 ng/mL M-CSF, versus vehicle.

Data set [9] concerns rat BMCs. The experiment in a line: Adipogenesis assay, Oil Red O staining in BMC cultures. The data set is classed as cell-based. The conditions noted are these: 1μM, insulin and dexamethasone, day 12, versus vehicle.
The nature of data set [10]: Protein binding in rat plasma by equilibrium dialysis. The note with it: 10 μM, equilibrium dialysis 4 hours 37°C. Type of data set: in vitro ADME. On the technique in general: Equilibrium dialysis compares concentrations on both sides of a semipermeable membrane.
A short description of another data set: Half-life in rat plasma. The data set is classed as in vitro ADME. The conditions noted are these: 1 μM, 37°C. The method in brief:
(§1)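 Test compound at 1 μM in rat blood or plasma, 37°C, sampled at 0, 30, 60, 90 and 120 min. Quenched with acetonitrile, centrifuged, analyte peak areas read by HPLC-MS/MS.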

A short description of the next data set: Half-life in rat blood. Type of data set: in vitro ADME. The conditions noted are these: 1 μM, 37°C. The method in brief: as §1
Data set [11] in a line: Half-life and intrinsic clearance in rat hepatocytes. The data set is classed as in vitro ADME. The method in brief: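 Incubated at 37°C with 0.7 million viable rat hepatocytes/mL, sampled at 0, 30, 60, 90 and 120 min. Each sample quenched with acetonitrile and centrifuged; analyte peak areas measured by HPLC-MS/MS to derive half-life and intrinsic clearance.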
Data set [12] in a line: In vivo pharmacokinetics after intravenous dosing in rats. The note with it: intravenous 0.5 mg/kg, male Sprague-Dawley rats. The method in brief:
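Single intravenous dose of 0.5 mg/kg in 3 male Sprague-Dawley rats. Blood sampled up to 24 h post-dose; plasma levels measured by LC-MS/MS. Parameters calculated from the plasma concentration–time course by non-compartmental analysis.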

Data set [13] can be described thus: Chemical stability of KMN-159. The data set is classed as physicochemical.
A further data set concerns cells. The experiment in a line: Overt toxicity in cells. Type of data set: cell-based. The conditions noted are these: except at a very high dose.
The next data set has as its target human EP4 (Homo sapiens, UniProt P35408). The conditions noted are these: read-out: human EP4 binding Ki; ref Barrett et al., 2019; cited from earlier work.
In another data set the target is human EP3. The conditions noted are these: read-out: human EP3 binding Ki; ref Barrett et al., 2019; cited from earlier work.
Data set [14] concerns non-EP prostanoids receptors (DP, FP, IP and TP). The note with it: tested at 10 μM; ref Barrett et al., 2019; cited from earlier work.
The next data set relates to cytochrome P450. The conditions noted are these: in vitro safety test; ref Barrett et al., 2019; cited from earlier work.
A further data set concerns bacterial. The conditions noted are these: in vitro safety test; ref Barrett et al., 2019; cited from earlier work.
The conditions of data set [15]: in vitro safety test; ref Barrett et al., 2019; cited from earlier work.
The conditions of data set [16]: in vitro safety test; ref Barrett et al., 2019; cited from earlier work. This is another data set of the same source.
For data set [17], the target named is T2, rat EP2 receptor (Rattus norvegicus, UniProt Q62928). The experiment in a line: cAMP production, rat EP2 receptor expressed in HEK293T cells. Type of data set: cell-based.
The target of data set [18] is T2, rat EP2 receptor. Kind of data set: CRE-regulated SEAP reporter. The data set is classed as cell-based.
Where [19] appears, read: read-out: rat EP4 receptor CREB activation EC50, CRE-SEAP reporter, mean ± SEM.

T1 sequence (P43114 whole entry): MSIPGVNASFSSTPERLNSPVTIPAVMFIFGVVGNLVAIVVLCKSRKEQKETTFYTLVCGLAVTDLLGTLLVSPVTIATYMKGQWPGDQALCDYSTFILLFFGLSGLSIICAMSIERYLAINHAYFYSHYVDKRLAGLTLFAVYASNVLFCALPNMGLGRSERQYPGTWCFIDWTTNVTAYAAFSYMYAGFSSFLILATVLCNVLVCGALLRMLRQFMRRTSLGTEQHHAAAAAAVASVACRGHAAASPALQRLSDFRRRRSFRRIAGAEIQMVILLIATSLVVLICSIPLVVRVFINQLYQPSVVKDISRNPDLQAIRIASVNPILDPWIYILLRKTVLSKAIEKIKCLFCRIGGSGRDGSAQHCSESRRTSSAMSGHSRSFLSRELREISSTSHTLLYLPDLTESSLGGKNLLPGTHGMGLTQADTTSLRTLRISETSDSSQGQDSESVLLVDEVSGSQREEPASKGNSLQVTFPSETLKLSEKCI
T2 sequence (Q62928 whole entry): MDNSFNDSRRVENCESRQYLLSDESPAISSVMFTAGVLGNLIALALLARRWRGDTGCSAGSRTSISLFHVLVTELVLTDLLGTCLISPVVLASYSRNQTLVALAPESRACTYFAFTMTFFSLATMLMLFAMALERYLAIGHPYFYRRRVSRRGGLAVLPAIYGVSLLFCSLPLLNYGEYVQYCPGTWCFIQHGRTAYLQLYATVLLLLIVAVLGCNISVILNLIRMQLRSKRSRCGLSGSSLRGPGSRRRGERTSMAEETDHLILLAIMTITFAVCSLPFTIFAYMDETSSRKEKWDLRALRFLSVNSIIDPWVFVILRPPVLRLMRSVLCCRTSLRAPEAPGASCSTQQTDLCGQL
Sequence of human EP4 (P35408 whole entry): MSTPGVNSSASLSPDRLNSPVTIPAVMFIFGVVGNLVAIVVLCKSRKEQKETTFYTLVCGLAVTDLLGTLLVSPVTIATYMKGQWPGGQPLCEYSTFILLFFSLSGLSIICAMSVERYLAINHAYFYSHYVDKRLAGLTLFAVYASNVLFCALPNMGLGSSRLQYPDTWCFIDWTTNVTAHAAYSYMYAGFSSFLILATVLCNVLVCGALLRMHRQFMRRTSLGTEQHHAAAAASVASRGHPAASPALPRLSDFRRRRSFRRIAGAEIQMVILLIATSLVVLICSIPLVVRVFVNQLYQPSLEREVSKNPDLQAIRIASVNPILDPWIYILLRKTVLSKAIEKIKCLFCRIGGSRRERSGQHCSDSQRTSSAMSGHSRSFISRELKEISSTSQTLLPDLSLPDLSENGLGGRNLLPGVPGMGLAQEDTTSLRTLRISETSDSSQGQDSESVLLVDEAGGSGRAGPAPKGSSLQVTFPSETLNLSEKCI

As usually defined, the EC50 is the midpoint of the concentration-response curve. With `CCCCCC(O)C=CC1CCC(=O)N1CCCCCCC(=O)O` (stereo not shown) [11-deoxy-8-aza-PGE1, reference compound], the EC50 at rat EP4 receptor [1] was found to be 2.6 ± 0.62 nM; at rat EP4 receptor [2] (setting [19]) it was 0.16 ± 0.049 nM.

The clearance is a measure of how efficiently the substance is removed, as volume per time. Broadly, the Ki is a measure of affinity in units of concentration, obtained from inhibition or displacement. In the case of `CCC#CC[C@H](C)[C@H](O)/C=C/[C@H]1CC(F)(F)C(=O)N1CCCCCCC(=O)O` [KMN-159], the EC50 on rat EP4 receptor [1] is 0.5 ± 0.08 nM. In addition, the EC50 at rat EP4 receptor [2] (setting [19]) turned out to be 0.03 ± 0.003 nM. Moreover, the “increase in ALP activity compared to vehicle treated cells” value in the data set with rat BMCs [3] (1μM, 10 minutes exposure then compound removed, ALP day 9) is “approximately 3 fold”. Also, the “induction of ALP as percent of the maximum reached between 30 and 60 minutes of exposure” value with rat BMCs [3] (1μM, 10 minutes exposure, ALP measured 9 days later) is reported as “approximately 75%”. Moreover, in the data set on rat BMCs [3] (young female rat BMCs, ALP EC50), the “increase in potency in the BMCs compared to 11-deoxy-8-aza-PGE1” value is listed as “approximately 40 fold”. The total cell number entry with rat BMCs [4] was “no significant differences”. In addition, the ALP positive area result with rat BMCs [5] is on record as “increase the ALP positive area”. Besides, the “mineralized area detected by von Kossa staining” value in the data set on rat BMCs [6] is given as “increase in mineralized area”. Moreover, in the data set with rat BMCs [7] (all timepoints tested, versus vehicle), the RANKL expression result is “significantly increased expression”. Besides, in the data set with rat BMCs [7] (day 5), the “Runx2 mRNA increase in expression” value is ~ 2 x. The Runx2 expression entry with rat BMCs [7] (days 19 and 25, versus vehicle) is “significantly increased”. Also, the osteocalcin gene expression result in the data set on rat BMCs [7] (later days, versus vehicle) is “increased with both, time in culture and KMN-159 treatment”. For the same compound, in the data set on rat BMCs [7] (versus vehicle), the “ALP mRNA expression” value is “increased”, the OPG expression entry was “either unchanged or decreased” and the “collagen type IαI expression” value is recorded as “further increased”. Moreover, in the data set with rat BMCs [8], the “number of TRAP positive cells in the absence of exogenous M-CSF and RANKL” value is recorded as “none was observed”; the “number of TRAP-positive cells” value is “significantly increased numbers of TRAP-positive cells”. Moreover, the “Oil Red O staining (adipocyte formation)” value with rat BMCs [9] was “no significant change”. In addition, the protein binding in data set [10] was 53.8 ± 3.5%. The “half life - plasma” value in the data set “Half-life in rat plasma” is above 2 h. The “half life - blood” value in the data set “Half-life in rat blood” is above 2 h. Moreover, the “intrinsic clearance - hepatocytes” value in [11] is listed as below 8.2 μL/min/10^6 cells. Also, the “half life - hepatocytes” value in [11] (0.7 million viable cells/mL, 37°C) was above 2 h. For the same compound, in data set [12], the “area under the curve (extrapolated to infinity)” value is 21.8 ± 5.55 ng·h/mL, the “in vivo clearance rate” value was determined as 0.398 ± 0.0992 mL/min/kg, the “mean residence time last” value came to 8.3 ± 1.0 min and the “steady state volume of distribution” value amounted to 3.41 ± 1.15 L/kg. The compound further gave a clearance in data set [12] (Table 3) of 398 ± 99.2 mL/min/kg. Moreover, the recovery result in data set [13] (in aqueous solution and upon sterilization by autoclaving or gamma irradiation, data not shown) was “higher than 90%”. In data set [13] (storage at room temperature for over two years), the “degradation of crystalline solid” value is reported as “no measurable degradation”. Moreover, the “overt toxicity in cells” value with cells was “no overt toxicity”. Besides, the Ki at human EP4 was 0.38 nM. Further, on human EP3, the inhibition constant (Ki) is 258 nM. Also, the “binding to the non-EP prostanoids receptors” value in data set [14] is reported as “no detectable binding”. In the data set with cytochrome P450, the “cytochrome P450 inhibition” value was “negative”. Besides, the bacterial cytotoxicity result in the data set with bacterial was “negative”. Moreover, the Ames fluctuation result in data set [15] is listed as “negative”. In addition, the micronucleus formation result in data set [16] is “negative”.

As to `CCC#CC[C@H](C)[C@H](O)/C=C/[C@H]1CCC(=O)N1CCCCCCC(=O)O` [KMN-80], the EC50 at rat EP4 receptor [1] amounted to 2.6 ± 0.31 nM; on rat EP4 receptor [2] (setting [19]), 0.17 ± 0.014 nM. Besides, the “potency in the BMC ALP assay compared with parent compound 11-deoxy-8-aza-PGE1” value in the data set on rat BMCs [3] (young female rat BMCs) was “unchanged from the parent compound”.

On to `CCCCC[C@H](O)/C=C/[C@H]1[C@H](O)CC(=O)[C@@H]1CCCCCCC(=O)O` [PGE1, prostaglandin E1], for which the EC50 at rat EP2 receptor [17] is 79.5 ± 9.1 nM; on rat EP2 receptor [18], 4.5 ± 0.46 nM.

With `CS(=O)(=O)NC(=O)CCC/C=C\C[C@H]1C(=O)C[C@@H](O)[C@@H]1/C=C/[C@@H](O)COc1ccccc1` [sulprostone, reference compound], the “change in ALP activity over vehicle treated cultures” value in the data set on rat BMCs [3] is listed as “no change in ALP activity”.

For `CCCCC[C@H](O)/C=C/[C@H]1[C@H](O)CC(=O)[C@@H]1C/C=C\CCCC(=O)O` [PGE2, prostaglandin E2, reference compound], it took 0.03 ± 0.002 nM to reach a half-maximal effect at rat EP4 receptor [2] (EC50). Besides, the total cell number entry with rat BMCs [4] was “no significant differences”. The ALP positive area result in the data set on rat BMCs [5] is “increase the ALP positive area”. Besides, in the data set with rat BMCs [8], the “number of TRAP positive cells in the absence of exogenous M-CSF and RANKL” value is reported as “none was observed”; the “number of TRAP-positive cells” value was “significantly increased numbers of TRAP-positive cells”. In the data set on rat BMCs [9], the “Oil Red O staining (adipocyte formation)” value is listed as “no significant change”.

`CCCC1([C@H](O)C/C=C/[C@H]2[C@H](O)CC(=O)[C@@H]2CCCCCCC(=O)OC)CCC1` [butaprost, reference compound]: the “change in ALP activity over vehicle treated cultures” value in the data set on rat BMCs [3] is recorded as “no change in ALP activity”.

In the case of `CCCCC[C@H](O)/C=C/[C@H]1CCC(=O)[C@@H]1CCCCCCC(=O)O` [11-deoxy-PGE1, reference compound], the EC50 on rat EP4 receptor [1] stood at 1.3 ± 0.24 nM; at rat EP4 receptor [2] (setting [19]) it was 0.06 ± 0.012 nM.

As for `CCCCC[C@H](O)/C=C/[C@H]1CC(F)(F)C(=O)N1CCCCCCC(=O)O` [KMN-165], the EC50 was found to be 0.3 ± 0.025 nM at rat EP4 receptor [1] and 0.03 ± 0.007 nM on rat EP4 receptor [2] (setting [19]).

As for `CCCCC[C@H](O)/C=C/[C@H]1CCC(=O)[C@@H]1C/C=C\CCCC(=O)O` [11-deoxy-PGE2, reference compound], the concentration for a half-maximal effect (EC50) at rat EP4 receptor [1] was 1.1 ± 0.16 nM.
